# Assay results of several laboratories.
# Lines come from different studies, so protocols differ.
# Target: Casein kinase I isoform gamma-3 (CSNK1G3, Homo sapiens, UniProt Q9Y6M4)
Structure (SMILES),assay,setting,measurement,result
O=C(O)[C@@H]1[C@@H](Cn2nnc3ccccc3c2=O)CC[C@H]1C(=O)c1ccc(OCCC2CCOCC2)cc1,"cell-free assay, competition with immobilised ligand",1 µM,remaining binding,100%
CCN1CCC2(CC1)NC(=O)c1c(c3ccc(Cl)c(Cl)c3n1C)C2C#N (racemic),"thermal stability, DSF",10 µM,ΔTm,0.8 °C
Nc1ncnc2occ(-c3ccc(NC(=O)Nc4cc(C(F)(F)F)ccc4F)cc3)c12,"cell-free assay, inhibitor",20 µM,remaining signal,11%
C[C@@]1(Cc2ccc(C#N)cc2)C(=O)N(c2cc(Cl)cc(Cl)c2)c2ncc(C(=O)NC3(c4nc(C5CCC5)no4)CC3)n21,"cell-free assay, competition with immobilised ligand",1 µM,remaining binding,100%
Cn1c2c(c3ccc(Cl)c(Cl)c31)C(C#N)C1(CCNCC1)NC2=O (racemic),"thermal stability, DSF",10 µM,ΔTm,2.9 °C
O=C1NC(=O)c2cc(Nc3ccc(F)cc3)c(Nc3ccc(F)cc3)cc21,cell-free assay,0.5 µM,remaining signal,90.7%
C[C@@H](c1cccc(C#N)c1)n1cc(Cl)cc(C(N)=O)c1=N,"cell-free assay, competition with immobilised ligand",1 µM,remaining binding,100%
CN(c1nccc(-c2cnn3ncccc23)n1)C1CC1,binding,1 µM,remaining binding,100%
NS(=O)(=O)c1cc(NC(=O)Cc2ccccc2)ccc1Oc1cccc(Cl)c1,"cell-free assay, competition with immobilised ligand",1 µM,remaining binding,74%
CNC(=O)c1cc(Oc2ccc(NC(=O)Nc3ccc(Cl)c(C(F)(F)F)c3)cc2)ccn1,"enzyme activity, inhibitor",10 µM,inhibition,2%
Cc1ccc(NC(=O)c2ccc(C)c(C(F)(F)F)c2)cc1C#Cc1nn(C2CCC(O)CC2)c2ncnc(N)c12 (centres unmarked),cell-free assay,10 µM,remaining signal,103%
Cc1ccc(Nc2nccc(N(C)c3ccc4c(C)n(C)nc4c3)n2)cc1S(N)(=O)=O,"enzyme activity, inhibitor",10 µM,inhibition,18%
O=C1Nc2ccc(Cl)cc2C1=Cc1cc(Cl)c(O)c(Cl)c1,cell-free assay,0.5 µM,remaining signal,93%
CCC1(CC)NC(=O)c2c(c3ccc(Cl)c(Cl)c3n2C)C1C#N (centres unmarked),"thermal stability, DSF",10 µM,ΔTm,0 °C
COc1cc(Cl)c(C(=O)N[C@@H](CN[C@H]2CC[C@@H](N)CC2)Cc2ccc(C#N)cc2)cc1-c1ccc(CN[C@H](C)c2ccc(C)cc2)o1,"enzyme activity, inhibitor",1 µM,remaining activity,96%
CS(=O)(=O)c1cc(C2(NC(=O)c3cncc4c3cnn4-c3ccc(F)cc3)CC2)ccn1,"cell-free assay, competition with immobilised ligand",1 µM,remaining binding,100%
CS(=O)(=O)CCNCc1ccc(-c2ccc3ncnc(Nc4ccc(OCc5cccc(F)c5)c(Cl)c4)c3c2)o1,cell-free assay,0.5 µM,remaining signal,104%
Cc1cc(NC(=O)c2cccc3cc(-c4cccc5[nH]nc(N)c45)ccc23)ccc1F,"enzyme activity, inhibitor",0.1 µM,activity vs control,107%
CC(C)(C)c1nc(-c2cccc(NS(=O)(=O)c3c(F)cccc3F)c2F)c(-c2ccnc(N)n2)s1,"enzyme activity, inhibitor, radiometric",1 µM,remaining activity,91%
N#CC1c2c([nH]c3c(Cl)c(Cl)ccc23)C(=O)NC12CCCCC2 (racemic),"thermal stability, DSF",10 µM,ΔTm,0.2 °C
COc1cc(Nc2c(C#N)cnc3cc(OCCCN4CCN(C)CC4)c(OC)cc23)c(Cl)cc1Cl,cell-free assay,0.5 µM,remaining signal,98.3%
Cn1c2c(c3ccc(Cl)c(Cl)c31)C(C#N)C1(CCN(C(=O)OC(C)(C)C)CC1)NC2=O (racemic),"thermal stability, DSF",10 µM,ΔTm,-0.1 °C
CN1CC(Oc2cnc(C#N)cc2-c2ccn3nc(NC(=O)C4CC4)cc3c2)C1,"enzyme activity, inhibitor",1 µM,inhibition,21%
CCCOc1ccc([C@@H]2[C@@H](C(=O)O)[C@H](c3ccc4c(c3)OCO4)CN2CC(=O)Nc2c(CC)cccc2CC)cc1,"cell-free assay, competition with immobilised ligand",1 µM,remaining binding,100%
O=C(Nc1cnn(-c2csc(C(=O)NC3COC3)c2)c1)Nc1c(F)cccc1Cl,"enzyme activity, inhibitor",5 µM,remaining activity,92.6%
O=S(=O)(NC1CCC(c2cc(F)ccc2F)(S(=O)(=O)c2ccc(Cl)cc2)CC1)C(F)(F)F (centres unmarked),"cell-free assay, competition with immobilised ligand",1 µM,remaining binding,83%
COc1cc2ncnc(Nc3ccc(Oc4ccccc4)c(C)c3C)c2cc1OC,"enzyme activity, inhibitor",1 µM,inhibition,3%
CCS(=O)(=O)c1cc2cc(C[C@@](O)(CC(C)(C)c3ccc(F)cc3C(N)=O)C(F)(F)F)[nH]c2cn1,"cell-free assay, competition with immobilised ligand",1 µM,remaining binding,100%
CCOc1cc(-c2nncn2C)ccc1Nc1ncc2cc(C)nc(NCC(C)(C)C)c2n1,"enzyme activity, inhibitor, FRET",1 µM,inhibition,< 15%
